Results from ChEMBL document CHEMBL1152689, “Synthesis, tautomerism, and antimicrobial, anti-HCV, anti-SSPE, antioxidant, and antitumor activities of arylazobenzosuberones” (Bioorg Med Chem, 2009).
Values after ≈ are worked out from the molar mass of the structure shown. Active and inactive are the calls of the source. The calls are words filed in the database; no cut-off is given here.

Columns and labels:
[1] = test system: Hepatitis C virus; experiment: Antiviral activity against HCV by cell based replicon assay; format: functional, Hepacivirus hominis
How it was run: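 HCV replicon cells plated at 1×10^4 per well. Next day incubated at 37 °C with serially diluted compound in DMEM with 2% FBS and 0.5% DMSO. HCV RNA copy number measured by quantitative RT-PCR on total cellular RNA. Each point is the average of five replicates. Cytotoxicity measured by MTS in parallel.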

[2] = test system: Measles morbillivirus; experiment: Antiviral activity against Measles virus infected in intracranially dosed hamster assessed as inhibition of subacute sclerosing panencephalitis; format: functional
How it was run: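 Hamsters under ether anesthesia injected intracranially, into the subarachnoid space at 2 mm depth, at 5, 10 and 20 mg/kg/day for 10 days. Four animals per group sacrificed on days 1–20. Brains homogenized in PBS and centrifuged, supernatant deproteinized with ethanol, then MIC in brain tissue determined by HPLC and bioassay.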

[3] = test system: Syncephalastrum racemosum; experiment: Antimicrobial activity against Syncephalastrum racemosum at 2.5 ug/mL by agar diffusion method; format: functional; details: read-out: IZ
[4] = test system: Aspergillus fumigatus; experiment: Antimicrobial activity against Aspergillus fumigatus at 2.5 ug/mL by agar diffusion method; format: functional; details: read-out: IZ
[5] = test system: Radical scavenging activity; experiment: Antioxidant activity assessed as DPPH free radical scavenging activity by measuring reduction in DPPH absorbance by ELISA relative to untreated control; format: functional; design: concentration or dose not given beside the values
How it was run: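 Test compounds dissolved in DMSO, ascorbic acid standard in water, both serially diluted. 10 µl sample added to 90 µl of 100 µM DPPH in methanol and kept in the dark at 37 °C for 30 min. Absorbance read at 515 nm. Blank is DMSO plus DPPH. % reduction = (A_B − A_A)/A_B × 100. Run in triplicate.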

[6] = test system: Staphylococcus aureus; experiment: Antimicrobial activity against Staphylococcus aureus at 1.25 ug/mL by agar diffusion method; format: functional; details: read-out: IZ
[7] = test system: Bacillus subtilis; experiment: Antimicrobial activity against Bacillus subtilis at 2.5 ug/mL by agar diffusion method; format: functional; details: read-out: IZ
[8] = test system: Staphylococcus aureus; experiment: Antimicrobial activity against Staphylococcus aureus at 5 ug/mL by agar diffusion method; format: functional; details: read-out: IZ
[9] = test system: Escherichia coli; experiment: Antimicrobial activity against Escherichia coli at 5 ug/mL by agar diffusion method; format: functional; details: read-out: IZ
[10] = test system: Staphylococcus aureus; experiment: Antimicrobial activity against Staphylococcus aureus at 2.5 ug/mL by agar diffusion method; format: functional; details: read-out: IZ
[11] = test system: Pseudomonas aeruginosa; experiment: Antimicrobial activity against Pseudomonas aeruginosa at 5 ug/mL by agar diffusion method; format: functional; details: read-out: IZ
[12] = test system: Penicillium italicum; experiment: Antimicrobial activity against Penicillium italicum at 1.25 ug/mL by agar diffusion method; format: functional; details: read-out: IZ
[13] = test system: Candida albicans; experiment: Antimicrobial activity against Candida albicans at 2.5 ug/mL by agar diffusion method; format: functional; details: read-out: IZ
[14] = test system: Penicillium italicum; experiment: Antimicrobial activity against Penicillium italicum at 2.5 ug/mL by agar diffusion method; format: functional; details: read-out: IZ
[15] = test system: Penicillium italicum; experiment: Antimicrobial activity against Penicillium italicum at 5 ug/mL by agar diffusion method; format: functional; details: read-out: IZ
[16] = test system: Syncephalastrum racemosum; experiment: Antimicrobial activity against Syncephalastrum racemosum at 5 ug/mL by agar diffusion method; format: functional; details: read-out: IZ
[17] = test system: Aspergillus fumigatus; experiment: Antimicrobial activity against Aspergillus fumigatus at 1.25 ug/mL by agar diffusion method; format: functional; details: read-out: IZ
[18] = test system: Bacillus subtilis; experiment: Antimicrobial activity against Bacillus subtilis at 1.25 ug/mL by agar diffusion method; format: functional; details: read-out: IZ
[19] = Antioxidant activity assessed as inhibition of peroxynitrite-mediated 3-nitrotyrosine formation by HPLC; format: functional
How it was run: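 Tyrosine and peroxynitrite, each 100 µM, reacted with compound at 0–300 µM in 100 mM phosphate buffer pH 7.4 at 37 °C for 15 min. Peroxynitrite made from acidified H2O2 plus KNO2, quenched with NaOH, and kept on ice no longer than 30 min before use.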

[20] = target: DNA topoisomerase 2-alpha (Mus musculus) (UniProt Q01320); experiment: Inhibition of topoisomerase 2 from mouse P388 cells assessed as relaxation of pBR322 DNA by agarose gel electrophoresis relative to etoposide; format: cell-based
How it was run: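 Topoisomerase II purified from P388 cells. One unit relaxes 0.125 µg supercoiled pBR322 DNA, incubated with or without inhibitor at 30 °C for 1 h in 50 mM Tris-HCl pH 8.0, 100 mM KCl, 10 mM MgCl2, 0.5 mM DTT, 1 mM ATP and 30 µg/ml BSA. Products run on 0.7% agarose in TBE, stained with ethidium bromide and imaged under UV.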

[21] = test system: MC-38; experiment: Antitumor activity against mouse Colon 38 cells implanted in iv dosed C57BL/6 mouse administered as single dose; format: functional, organism-based
How it was run: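 Female C57BL/6 mice, 6 weeks old, given about 30 mg Colon 38 tumor tissue s.c. in the flank. Randomized into groups of n = 5 when tumors reached about 300 mm3 (day 1). Compound in 5% glucose given as a single iv tail-vein dose on day 1; controls received 5% glucose. Tumor volume = (length × width²)/2 and body weight tracked.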

[22] = test system: Bacillus subtilis; experiment: Antimicrobial activity against Bacillus subtilis at 5 ug/mL by agar diffusion method; format: functional; details: read-out: IZ
[23] = test system: Escherichia coli; experiment: Antimicrobial activity against Escherichia coli at 1.25 ug/mL by agar diffusion method; format: functional; details: read-out: IZ
[24] = test system: Pseudomonas aeruginosa; experiment: Antimicrobial activity against Pseudomonas aeruginosa at 2.5 ug/mL by agar diffusion method; format: functional; details: read-out: IZ
[25] = test system: Syncephalastrum racemosum; experiment: Antimicrobial activity against Syncephalastrum racemosum at 1.25 ug/mL by agar diffusion method; format: functional; details: read-out: IZ
[26] = target: T1, DNA topoisomerase 1 (Homo sapiens) (UniProt P11387); experiment: Inhibition of topoisomerase 1 relative to etoposide
T1 sequence (whole entry): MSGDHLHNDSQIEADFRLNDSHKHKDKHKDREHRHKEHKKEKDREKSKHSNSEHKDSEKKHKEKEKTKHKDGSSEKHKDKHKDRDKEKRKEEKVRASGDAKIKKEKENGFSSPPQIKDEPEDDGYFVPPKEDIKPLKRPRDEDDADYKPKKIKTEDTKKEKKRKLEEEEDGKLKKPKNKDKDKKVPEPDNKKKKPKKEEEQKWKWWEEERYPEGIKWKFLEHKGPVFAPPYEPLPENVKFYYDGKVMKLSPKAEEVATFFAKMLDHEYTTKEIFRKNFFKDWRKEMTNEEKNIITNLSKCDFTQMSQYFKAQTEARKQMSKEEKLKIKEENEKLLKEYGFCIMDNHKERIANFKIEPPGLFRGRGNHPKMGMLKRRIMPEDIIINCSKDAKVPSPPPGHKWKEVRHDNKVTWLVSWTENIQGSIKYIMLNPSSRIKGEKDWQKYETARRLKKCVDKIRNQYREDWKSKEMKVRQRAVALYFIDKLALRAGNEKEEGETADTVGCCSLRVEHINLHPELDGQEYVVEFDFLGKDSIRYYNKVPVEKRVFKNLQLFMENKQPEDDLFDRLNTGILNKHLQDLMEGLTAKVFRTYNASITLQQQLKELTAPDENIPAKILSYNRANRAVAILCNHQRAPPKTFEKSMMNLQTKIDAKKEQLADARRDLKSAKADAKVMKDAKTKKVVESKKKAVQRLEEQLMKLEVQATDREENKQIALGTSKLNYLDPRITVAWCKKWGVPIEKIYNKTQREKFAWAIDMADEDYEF

[27] = test system: Candida albicans; experiment: Antimicrobial activity against Candida albicans at 1.25 ug/mL by agar diffusion method; format: functional; details: read-out: IZ
[28] = test system: Escherichia coli; experiment: Antimicrobial activity against Escherichia coli at 2.5 ug/mL by agar diffusion method; format: functional; details: read-out: IZ
[29] = test system: Aspergillus fumigatus; experiment: Antimicrobial activity against Aspergillus fumigatus at 5 ug/mL by agar diffusion method; format: functional; details: read-out: IZ
[30] = test system: Pseudomonas aeruginosa; experiment: Antimicrobial activity against Pseudomonas aeruginosa at 1.25 ug/mL by agar diffusion method; format: functional; details: read-out: IZ
[31] = test system: Candida albicans; experiment: Antimicrobial activity against Candida albicans at 5 ug/mL by agar diffusion method; format: functional; details: read-out: IZ

DNA topoisomerase 2-alpha (Mus musculus), sequence (Q01320 whole entry): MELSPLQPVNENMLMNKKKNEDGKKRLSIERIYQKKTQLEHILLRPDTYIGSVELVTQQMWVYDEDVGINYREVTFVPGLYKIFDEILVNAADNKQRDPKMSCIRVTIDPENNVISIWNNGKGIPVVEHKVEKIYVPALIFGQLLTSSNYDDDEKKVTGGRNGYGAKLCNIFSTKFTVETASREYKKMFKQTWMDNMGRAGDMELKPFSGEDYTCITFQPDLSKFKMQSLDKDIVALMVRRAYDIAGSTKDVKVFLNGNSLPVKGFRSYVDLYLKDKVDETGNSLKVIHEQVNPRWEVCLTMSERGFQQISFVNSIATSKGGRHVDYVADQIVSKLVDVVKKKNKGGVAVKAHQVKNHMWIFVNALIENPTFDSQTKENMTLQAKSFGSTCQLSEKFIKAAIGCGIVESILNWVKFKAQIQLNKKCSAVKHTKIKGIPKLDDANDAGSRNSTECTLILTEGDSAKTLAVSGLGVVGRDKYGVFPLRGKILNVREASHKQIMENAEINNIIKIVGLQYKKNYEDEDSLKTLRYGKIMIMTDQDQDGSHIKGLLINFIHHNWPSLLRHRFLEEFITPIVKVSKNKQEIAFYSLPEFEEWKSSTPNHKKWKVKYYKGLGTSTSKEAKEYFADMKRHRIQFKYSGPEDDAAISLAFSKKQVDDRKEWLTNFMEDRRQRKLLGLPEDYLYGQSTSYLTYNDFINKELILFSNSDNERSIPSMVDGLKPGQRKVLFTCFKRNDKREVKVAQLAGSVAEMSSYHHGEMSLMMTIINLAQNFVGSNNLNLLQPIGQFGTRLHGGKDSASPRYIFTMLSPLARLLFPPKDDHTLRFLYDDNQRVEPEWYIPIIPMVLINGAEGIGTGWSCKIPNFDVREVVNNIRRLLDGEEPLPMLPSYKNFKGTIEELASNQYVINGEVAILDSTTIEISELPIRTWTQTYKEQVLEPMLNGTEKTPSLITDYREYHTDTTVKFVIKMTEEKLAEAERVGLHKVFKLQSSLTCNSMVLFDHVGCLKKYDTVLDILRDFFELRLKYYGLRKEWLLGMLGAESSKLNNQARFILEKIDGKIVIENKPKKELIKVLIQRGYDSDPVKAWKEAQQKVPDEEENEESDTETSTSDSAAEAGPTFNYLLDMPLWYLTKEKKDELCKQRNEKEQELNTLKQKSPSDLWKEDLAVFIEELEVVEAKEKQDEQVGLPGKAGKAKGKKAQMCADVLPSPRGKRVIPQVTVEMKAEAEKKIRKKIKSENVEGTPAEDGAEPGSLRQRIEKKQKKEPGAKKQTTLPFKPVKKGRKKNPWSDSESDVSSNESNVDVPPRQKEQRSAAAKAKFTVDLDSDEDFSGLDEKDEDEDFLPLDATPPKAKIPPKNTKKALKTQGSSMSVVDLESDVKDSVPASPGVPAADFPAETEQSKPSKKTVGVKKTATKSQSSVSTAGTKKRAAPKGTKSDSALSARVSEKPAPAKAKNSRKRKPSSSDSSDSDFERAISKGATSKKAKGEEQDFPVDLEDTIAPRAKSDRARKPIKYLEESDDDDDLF

Compound | MIC [1] | MIC [2] | zone of inhibition at 2.5 µg/mL [3] | zone of inhibition at 2.5 µg/mL [4] | Activity [5] | zone of inhibition at 1.25 µg/mL [6] | zone of inhibition at 2.5 µg/mL [7] | zone of inhibition at 5 µg/mL [8] | zone of inhibition at 5 µg/mL [9] | zone of inhibition at 2.5 µg/mL [10] | zone of inhibition at 5 µg/mL [11] | zone of inhibition at 1.25 µg/mL [12] | zone of inhibition at 2.5 µg/mL [13] | zone of inhibition at 2.5 µg/mL [14] | zone of inhibition at 5 µg/mL [15] | zone of inhibition at 5 µg/mL [16] | zone of inhibition at 1.25 µg/mL [17] | zone of inhibition at 1.25 µg/mL [18] | IC50 [19] | Ratio [20] | further results
O=C1/C(=N/Nc2cccc(Cl)c2)CCCc2ccccc21 | 1 µg/mL (≈ 3.35 µM) | 6 µg/mL (≈ 20.1 µM) | 9 mm | 8 mm | 84.1% | 5 mm | 10 mm | 12 mm | 9 mm | 9 mm | 0 mm | 0 mm | 11 mm | 0 mm | 0 mm | 16 mm | 6 mm | 7 mm | 54.1 µM | 5 | Activity [21]: Active; zone of inhibition at 5 µg/mL [22]: 17 mm; zone of inhibition at 1.25 µg/mL [23]: 0 mm; zone of inhibition at 2.5 µg/mL [24]: 0 mm; zone of inhibition at 1.25 µg/mL [25]: 6 mm; Ratio [26]: 4.9; zone of inhibition at 1.25 µg/mL [27]: 7 mm; zone of inhibition at 2.5 µg/mL [28]: 0 mm; zone of inhibition at 5 µg/mL [29]: 14 mm; zone of inhibition at 1.25 µg/mL [30]: 0 mm; zone of inhibition at 5 µg/mL [31]: 15 mm
c1ccc2c(c1)CCCc1nnc3nncn3c1-2 |  |  | 9 mm | 0 mm |  | 5 mm | 7 mm | 14 mm | 9 mm | 8 mm | 0 mm | 0 mm | 4 mm | 0 mm | 8 mm | 18 mm | 0 mm | 4 mm |  |  | zone of inhibition at 5 µg/mL [22]: 16 mm; zone of inhibition at 1.25 µg/mL [23]: 0 mm; zone of inhibition at 2.5 µg/mL [24]: 0 mm; zone of inhibition at 1.25 µg/mL [25]: 0 mm; zone of inhibition at 1.25 µg/mL [27]: 0 mm; zone of inhibition at 2.5 µg/mL [28]: 0 mm; zone of inhibition at 5 µg/mL [29]: 10 mm; zone of inhibition at 1.25 µg/mL [30]: 0 mm; zone of inhibition at 5 µg/mL [31]: 9 mm
CN(C/C=C/C#CC(C)(C)C)Cc1cccc2ccccc12 [TERBINAFINE] |  |  | 13 mm | 18 mm |  | 4 mm | 18 mm | 15 mm | 27 mm | 6 mm | 11 mm | 4 mm | 10 mm | 9 mm | 19 mm | 21 mm | 11 mm | 11 mm |  |  | zone of inhibition at 5 µg/mL [22]: 22 mm; zone of inhibition at 1.25 µg/mL [23]: 13 mm; zone of inhibition at 2.5 µg/mL [24]: 5 mm; zone of inhibition at 1.25 µg/mL [25]: 9 mm; zone of inhibition at 1.25 µg/mL [27]: 6 mm; zone of inhibition at 2.5 µg/mL [28]: 20 mm; zone of inhibition at 5 µg/mL [29]: 24 mm; zone of inhibition at 1.25 µg/mL [30]: 0 mm; zone of inhibition at 5 µg/mL [31]: 19 mm
Cc1c(C)c2c(c(C)c1O)CCC(C)(C(=O)O)O2 (stereo unspecified) [TROLOX] |  |  |  |  |  |  |  |  |  |  |  |  |  |  |  |  |  |  | 58.4 µM |  | 
O=C1/C(=N/Nc2ccccc2)CCCc2ccccc21 | 1.07 µg/mL (≈ 4.05 µM) | 6.12 µg/mL (≈ 23.2 µM) |  |  |  |  |  |  |  |  |  |  |  |  |  |  |  |  | 56 µM | 4.4 | Activity [21]: Active; Ratio [26]: 4.3
O=C1O[C@H]([C@@H](O)CO)C(O)=C1O |  |  |  |  | 79% |  |  |  |  |  |  |  |  |  |  |  |  |  |  |  | 
COc1ccc(N/N=C2\CCCc3ccccc3C2=O)cc1 | 1.01 µg/mL (≈ 3.43 µM) | 6.01 µg/mL (≈ 20.4 µM) |  |  | 83.9% |  |  |  |  |  |  |  |  |  |  |  |  |  | 54.2 µM | 4.9 | Activity [21]: Active; Ratio [26]: 4.8
NC(=O)c1ncn([C@@H]2O[C@H](CO)[C@@H](O)[C@H]2O)n1 [RIBAVIRIN] | 16.1 µg/mL (≈ 66.1 µM) | 77.9 µg/mL (≈ 319 µM) |  |  |  |  |  |  |  |  |  |  |  |  |  |  |  |  |  |  | 
